This note sets out measurements from ChEMBL document CHEMBL1147169, “From pyrroles to 1-oxo-2,3,4,9-tetrahydro-1H-beta-carbolines: a new class of orally bioavailable mGluR1 antagonists” (Bioorg Med Chem Lett, 2007).

What is called bioavailability is the share of a dose that reaches the circulation, judged against a reference dose that is usually intravenous. A low value points to poor availability. A word on the Cmax: it is the maximum level reached in the sampled fluid or tissue. As a reminder, the IC50 is the concentration that inhibits the measured activity by half. One may read the clearance as the rate of elimination divided by the concentration. Low readings indicate a low capacity for elimination, high ones a high capacity for elimination.

Sequence of Metabotropic glutamate receptor 1 (P23385 whole entry): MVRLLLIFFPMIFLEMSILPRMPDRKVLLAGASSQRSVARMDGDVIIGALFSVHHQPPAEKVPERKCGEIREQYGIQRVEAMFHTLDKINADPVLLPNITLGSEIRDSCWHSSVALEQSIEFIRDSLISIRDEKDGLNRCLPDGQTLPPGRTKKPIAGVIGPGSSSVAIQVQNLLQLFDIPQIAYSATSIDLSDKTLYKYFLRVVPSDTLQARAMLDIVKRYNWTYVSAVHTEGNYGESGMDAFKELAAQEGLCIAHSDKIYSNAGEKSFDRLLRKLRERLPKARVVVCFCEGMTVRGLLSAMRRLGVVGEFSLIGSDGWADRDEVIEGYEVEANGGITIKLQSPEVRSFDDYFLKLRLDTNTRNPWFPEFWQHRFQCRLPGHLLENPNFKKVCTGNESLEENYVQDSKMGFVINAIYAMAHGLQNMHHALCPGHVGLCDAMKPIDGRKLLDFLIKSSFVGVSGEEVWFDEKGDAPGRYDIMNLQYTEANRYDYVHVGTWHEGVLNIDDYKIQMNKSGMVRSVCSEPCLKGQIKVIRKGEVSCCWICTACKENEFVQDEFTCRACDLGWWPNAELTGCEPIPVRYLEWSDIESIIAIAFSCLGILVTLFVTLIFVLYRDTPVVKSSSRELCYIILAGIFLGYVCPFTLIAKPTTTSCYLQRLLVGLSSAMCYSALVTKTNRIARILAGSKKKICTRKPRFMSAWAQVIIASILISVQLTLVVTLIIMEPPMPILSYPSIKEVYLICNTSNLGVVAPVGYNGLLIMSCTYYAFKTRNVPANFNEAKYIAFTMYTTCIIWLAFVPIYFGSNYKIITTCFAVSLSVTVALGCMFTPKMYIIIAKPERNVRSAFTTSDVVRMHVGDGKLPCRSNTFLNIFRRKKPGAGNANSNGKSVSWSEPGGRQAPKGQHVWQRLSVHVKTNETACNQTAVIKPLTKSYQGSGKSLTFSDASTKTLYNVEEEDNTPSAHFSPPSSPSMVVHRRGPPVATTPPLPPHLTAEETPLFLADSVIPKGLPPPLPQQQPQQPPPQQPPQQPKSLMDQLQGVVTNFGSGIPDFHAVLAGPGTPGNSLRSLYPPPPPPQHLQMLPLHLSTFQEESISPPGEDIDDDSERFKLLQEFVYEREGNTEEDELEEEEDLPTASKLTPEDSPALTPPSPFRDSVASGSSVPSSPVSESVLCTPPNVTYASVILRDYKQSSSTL

System in the first data set: not listed separately
The data set is described as follows: Oral bioavailability in rat at 5 mg/kg, po. The data set is classed as ADME, organism-based. Conditions: in vivo; call rule not given here.
Consider `O=C1NCCc2c1[nH]c1ccc(OCc3ccccc3)cc21`, for which the bioavailability came to 9%.

System in a further data set: not listed separately
The data set is described as follows: Oral bioavailability in rat at 1 mg/kg, po. The data set is classed as ADME, organism-based. As to conditions: in vivo.
In turn, `O=C1NCCc2c1[nH]c1ccc(OCc3ccccc3)cc21` displayed a bioavailability of 0%.

System in the next data set: not listed separately
Briefly: Cmax in rat. The format is ADME, organism-based. Conditions: in vivo. Summed up: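 Maximum plasma concentration (ng/ml) measured after oral administration in rat.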
Consider `O=C(NC12CC3CC(CC(C3)C1)C2)c1ccc2[nH]c3c(c2c1)CCNC3=O`, for which the Cmax was determined as 37 ng/mL.

Molecule `O=C1NCCc2c1[nH]c1ccc(OCc3ccccc3)cc21` had a Cmax of 145 ng/mL.

Take `Cc1cc2[nH]c3c(c2cc1OCc1ccccc1)CCNC3=O`: the Cmax is 264 ng/mL.

Another data set has as its target Metabotropic glutamate receptor 1 (Rattus norvegicus, UniProt P23385). Briefly: Antagonist activity at rat mGluR1a expressed in CHO cells assessed as inhibition of intracellular calcium ion mobilization by FLIPR assay.
Details: not given
The data set is classed as functional, cell-based. In general terms: Calcium assays in cells follow changes in intracellular calcium, usually with a dye or a luminescent sensor.
For the molecule `O=C(NC12CC3CC(CC(C3)C1)C2)c1ccc2[nH]c3c(c2c1)CCNC3=O`, the half-maximal inhibitory concentration (IC50) came to 71 nM.

Consider `O=C(NC1C2CC3CC(C2)CC1C3)c1ccc2[nH]c3c(c2c1)CCNC3=O` (centres undefined), for which the half-maximal inhibitory concentration (IC50) worked out at 93 nM.

Regarding `O=C1NCc2c1[nH]c1ccc(OCc3ccccc3)cc21`, the concentration for half-maximal inhibition (IC50) came to 683 nM.

With `O=C1NN=CC2c3cc(OCc4ccccc4)ccc3NC12` (centres undefined), the IC50 is 1020 nM.

As for `CCCOC(=O)c1[nH]c(C)c(C(=O)O[C@@H](C)C(C)(C)C)c1C`, the IC50 came to 16 nM.

As to `O=C1NCCc2c1[nH]c1cccc(OCc3ccccc3)c21`, the IC50 stood at 3980 nM.

On to `c1ccc(COc2ccc3[nH]c4c(c3c2)CCNC4)cc1`, for which the half-maximal inhibitory concentration (IC50) was > 10000 nM.

Consider `c1ccc(COc2ccc3c(c2)C2CCNCC2N3)cc1` (centres undefined), for which the half-inhibitory concentration (IC50) was > 10000 nM.

In the case of `O=C1CCCc2c1[nH]c1ccc(OCc3ccccc3)cc21`, the 50% inhibitory concentration (IC50) is > 10000 nM.

Consider `CC(NC(=O)c1ccc2[nH]c3c(c2c1)CCNC3=O)C(C)(C)C` (centres undefined), for which the 50% inhibitory concentration (IC50) was > 10000 nM.

Regarding `CC(N(C)C(=O)c1ccc2[nH]c3c(c2c1)CCNC3=O)C(C)(C)C` (centres undefined), the IC50 stood at 120 nM.

For the molecule `O=C(NC1CC2CCC1C2)c1ccc2[nH]c3c(c2c1)CCNC3=O` (centres undefined), the IC50 was 226 nM.

As for `O=C1NCCc2c1[nH]c1ccc(OCc3ccccc3)cc21`, the IC50 was 104 nM.

For the molecule `O=C(NCC12CC3CC(CC(C3)C1)C2)c1ccc2[nH]c3c(c2c1)CCNC3=O`, the IC50 was determined as 312 nM.

As for `O=C(Nc1ccc2[nH]c3c(c2c1)CCNC3=O)NC12CC3CC(CC(C3)C1)C2`, the IC50 amounted to 4660 nM.

Consider `O=C1NCCc2c1[nH]c1ccc(OCC3CCCCC3)cc21`, for which the IC50 was 5560 nM.

For the molecule `O=C(Nc1ccccc1)c1ccc2[nH]c3c(c2c1)CCNC3=O`, the IC50 came to 1040 nM.

Turning to `O=C1NCCc2c1[nH]c1ccc(NC(=O)C34CC5CC(CC(C5)C3)C4)cc21`, the IC50 amounted to 71 nM.

In the case of `O=C1NCCc2c1[nH]c1ccc(Oc3ccccc3)cc21`, the half-maximal inhibitory concentration (IC50) amounted to 4070 nM.

As to `O=C1NCCC2c3cc(OCc4ccccc4)ccc3NC12` (centres undefined), the IC50 was 1670 nM.

`Cc1cc2[nH]c3c(c2cc1OCc1ccccc1)CCNC3=O`: the IC50 is 167 nM.

Take `O=C1NCCc2c1[nH]c1cc(OCc3ccccc3)ccc21`: the IC50 amounted to 2850 nM.

For the molecule `O=C1NCCc2c1[nH]c1ccc(O)cc21`, the IC50 was > 10000 nM.

For the molecule `CC(Oc1ccc2[nH]c3c(c2c1)CCNC3=O)C(C)(C)C` (centres undefined), the IC50 was determined as 239 nM.

With `CC(Oc1ccc2[nH]c3c(c2c1)CCNC3=O)c1ccccc1` (centres undefined), the half-inhibitory concentration (IC50) was determined as 380 nM.

Regarding `COc1ccc2[nH]c3c(c2c1)CCNC3=O`, the IC50 is > 10000 nM.

System in a further data set: not listed separately
The data set is described as follows: Plasma clearance in rat.
Details: not given
The data set is classed as ADME, organism-based.
As to `O=C(NC12CC3CC(CC(C3)C1)C2)c1ccc2[nH]c3c(c2c1)CCNC3=O`, the clearance came to 54 mL/min/kg.

`O=C1NCCc2c1[nH]c1ccc(NC(=O)C34CC5CC(CC(C5)C3)C4)cc21` came in with a clearance of 52 mL/min/kg.

A further data set relates to Mus musculus. Briefly: Reduction of inflammatory pain in late phase of formalin-induced mouse at 10 mg/kg, po. The data set is classed as ADME, organism-based. The arrangement: dose 10 mg/kg, route oral. Conditions: in vivo. Summed up: (§1)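 Mice given compound po at 10 or 30 mg/kg, 30 min before 20 µl 1% formalin into left hind paw; nociceptive behaviour time (s) scored in early phase (0–5 min) and late phase (20–60 min); n = 8-19; significance p < 0.05 / p < 0.01 versus vehicle.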
As for `Cc1cc2[nH]c3c(c2cc1OCc1ccccc1)CCNC3=O`, the outcome was Active.

In a further data set the test system is Mus musculus. Briefly: Reduction of inflammatory pain in late phase of formalin-induced mouse at 30 mg/kg, po. The format is ADME, organism-based. The arrangement: dose 30 mg/kg, route oral. Conditions: in vivo. The procedure, abridged:
as §1
In the case of `Cc1cc2[nH]c3c(c2cc1OCc1ccccc1)CCNC3=O`, the outcome was Active.

System in the next data set: not listed separately
The data set is described as follows: Oral bioavailability in rat. The data set is classed as ADME, organism-based. Conditions: in vivo.
In turn, `O=C(NC12CC3CC(CC(C3)C1)C2)c1ccc2[nH]c3c(c2c1)CCNC3=O` had a bioavailability of 12%.

With `Cc1cc2[nH]c3c(c2cc1OCc1ccccc1)CCNC3=O`, the bioavailability was 36%.

Another data set concerns Mus musculus. Briefly: Reduction of inflammatory pain in early phase of formalin-induced mouse at 30 mg/kg, po. As to conditions: in vivo. The format is ADME, organism-based. The arrangement: dose 30 mg/kg, route oral. The procedure, abridged: as §1
Turning to `Cc1cc2[nH]c3c(c2cc1OCc1ccccc1)CCNC3=O`, the result was Active.

In a further data set the test system is Rattus norvegicus. The data set is described as follows: Ratio of drug level in rat from brain to plasma at 3 mg/kg, iv after 1 hr. As to conditions: in vivo.
In the case of `Cc1cc2[nH]c3c(c2cc1OCc1ccccc1)CCNC3=O`, the Ratio is recorded as 6.1.
